The values that follow come from ChEMBL document CHEMBL1131182, “Anti-AIDS agents. 34. Synthesis and structure-activity relationships of betulin derivatives as anti-HIV agents” (J Med Chem, 1998).

A short description of data set [1]: Therapeutic Index is the […] of the IC50 to that of EC50. The conditions noted are these: human, H9 cells; read-out: TI. The format is cell-based.
The test system of data set [2] is H9. Description: Anti-HIV activity against acutely infected H9 lymphocytes. Activity expressed as concentration of compound able to suppress HIV replication by 50%. The format is functional, cell-based. The conditions noted are these: Homo sapiens. The method, boiled down: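 H9 cells (RPMI 1640, 10% FCS, L-glutamine, 37 °C, 5% CO2, log phase) infected 1 h with HIV-1 IIIB at MOI 0.1-0.01, washed and plated at 4 × 10^5 cells/mL with DMSO-dissolved samples (screen 100, 20, 4, 0.8 µg/mL final, further dilutions for actives). After 4 days, supernatant p24 was measured by antigen-capture ELISA against a standard curve. EC50 is 50% suppression of replication; at least two experiments averaged.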

The subject of data set [3] is H9. Kind of data set: Anti-HIV activity against acutely infected H9 lymphocytes. Activity expressed as concentration of compound toxic to 50% of mock-infected H9 cells. The data set is classed as functional, cell-based. The conditions noted are these: Homo sapiens. The method, boiled down:
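Uninfected H9 cells were exposed to DMSO-dissolved samples (screen 100, 20, 4, 0.8 µg/mL final) for 4 days at 37 °C, 5% CO2. Remaining cells were counted with a counter against medium-only controls. IC50 is the concentration toxic to 50% of mock-infected cells; at least two experiments averaged.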

Data set [4] concerns H9. Kind of data set: Anti-HIV activity was measured in […] by MAGI assay. The format is functional, cell-based. The conditions noted are these: Homo sapiens. The method, boiled down:
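HeLa-CD4/β-gal cells were plated at 10 000/well in DMEM with G418 500 µg/mL and hygromycin 250 µg/mL for 1 day. They were then infected with virus dilutions in the presence of varying drug for 2 days at 37 °C. Cells were fixed (1% formaldehyde, 0.2% glutaraldehyde) and stained with X-gal 0.4 mg/mL. Blue cells were counted, and EC50 was taken as a 50% reduction in infected cells.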

Turning to `C=C(CO)[C@@H]1CC[C@]2(CO)CC[C@]3(C)[C@H](CC[C@@H]4[C@@]5(C)CC[C@H](O)C(C)(C)[C@@H]5CC[C@]43C)[C@@H]12` [30-HYDROXY-BETULIN], the selectivity ratio in data set [1] is 2.8. In the data set on H9 [2], the EC50 (usually the concentration at which the effect is half-maximal) was found to be 50.8 µM. The concentration for half-maximal inhibition (IC50) (in general, the concentration at which inhibition is half-maximal) with H9 [3] was greater than 140 µM.

Regarding `C=C(C)[C@@H]1CC[C@]2(COC(C)=O)CC[C@]3(C)[C@H](CC[C@@H]4[C@@]5(C)CC[C@H](OC(C)=O)C(C)(C)[C@@H]5CC[C@]43C)[C@@H]12` [BETULIN DIACETATE], the selectivity ratio in data set [1] was less than 1. This molecule also returned an EC50 in the data set with H9 [2] greater than 190 µM. Besides, the IC50 with H9 [3] was greater than 190 µM.

On to `C=C(C)[C@@H]1CC[C@]2(/C=N/O)CC[C@]3(C)[C@H](CC[C@@H]4[C@@]5(C)CC/C(=N\O)C(C)(C)[C@@H]5CC[C@]43C)[C@@H]12` [BETULIN-3,28-DIOXIME], for which the selectivity ratio in data set [1] is 5.1. Further, the EC50 in the data set with H9 [2] amounted to 1.07 µM. Also, it took 5.47 µM to reach half-maximal inhibition in the data set on H9 [3] (IC50).

In the case of `C=C(C)[C@@H]1CC[C@]2(C=O)CC[C@]3(C)[C@H](CC[C@@H]4[C@@]5(C)CCC(=O)C(C)(C)[C@@H]5CC[C@]43C)[C@@H]12` [BETULONAL], the selectivity ratio in data set [1] came out at 1.1. In the data set on H9 [2], this molecule gave an EC50 of 45.6 µM. Moreover, the IC50 in the data set with H9 [3] is 49 µM.

As for `C=C(C)[C@@H]1CC[C@]2(C(=O)O)CC[C@]3(C)[C@H](CC[C@@H]4[C@@]5(C)CC[C@H](OC(=O)CC(C)(C)C(=O)O)C(C)(C)[C@@H]5CC[C@]43C)[C@@H]12` [BEVIRIMAT], in data set [1], the selectivity ratio was greater than 20000. Besides, in the data set on H9 [2], the concentration giving a half-maximal response (EC50) is less than 0.00035 µM. The IC50 with H9 [3] is greater than 7 µM.

On to `Cc1cn([C@H]2C[C@H](N=[N+]=[N-])[C@@H](CO)O2)c(=O)[nH]c1=O` [ZIDOVUDINE], for which, in the data set on H9 [4], the response was half-maximal at 0.037 µM (EC50).
